In ChEMBL document CHEMBL3826876, “Toward the Development of Specific G-Quadruplex Binders: Synthesis, Biophysical, and Biological Studies of New Hydrazone Derivatives” (J Med Chem, 2016):
Calls of active or inactive are those of the source. No cut-off for these calls is given here.

How the values were obtained:
[1] = Binding affinity to synthetic telomere 23 parallel G-quadruplex DNA assessed as change in melting temperature at 4 mol equiv in presence of 100 mM KCl buffer by circular dichroism spectroscopic analysis
How it was run: (§1)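 CD melting, 20-100 °C at 1 °C/min, signal at 264 (parallel), 290 (antiparallel) or 280 nm (duplex). G4 DNA 10 µM or duplex 15 µM, folded by heating at 90 °C 5 min and slow cooling, in 10 mM potassium phosphate (c-kit1, Tel23, Tel26) or lithium phosphate (Tel23-p, ds12) pH 7.0 with 100 mM KCl. Ligand 4 equiv; Tm by curve fit, ΔTm vs DNA alone; duplicate average.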

[2] = Effect on preformed synthetic c-MYC parallel G-quadruplex DNA topology in tris buffer after 10 mins by circular dichroism titration method
[3] = Binding affinity to synthetic c-MYC G-quadruplex DNA assessed as change in melting temperature at 4 mol equiv in presence of 20 mM KCl buffer by circular dichroism spectroscopic analysis
[4] = Binding affinity to synthetic c-KIT2 G-quadruplex DNA assessed as increase in thermal stability in presence of 20 mM KCl buffer by circular dichroism spectroscopic analysis
How it was run: (§2)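 CD melting in 5 mM potassium phosphate, 20 mM KCl, 10 µM folded G4, heated 20-100 °C at 1 °C/min; ligand:DNA ratios 1:1, 2:1 and 4:1 compared; Tm from curve fit.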

[5] = Effect on synthetic telomere 23 G-quadruplex DNA topology at 4 mol equiv by circular dichroism spectroscopic analysis
How it was run: (§3)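 CD spectra at 20 °C, 230-360 nm, 3 scans averaged, baseline subtracted; 10 µM G4 or 15 µM duplex in potassium- or lithium-phosphate pH 7.0 buffers with 100 mM KCl (c-kit2, c-myc: 5 mM potassium phosphate, 20 mM KCl); ligand 4 molar equiv added to folded DNA from 6 mM DMSO stock.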

[6] = Effect on synthetic c-KIT1 G-quadruplex DNA topology at 4 mol equiv by circular dichroism spectroscopic analysis; how it was run: as §3
[7] = Effect on synthetic c-KIT2 G-quadruplex DNA topology at 4 mol equiv by circular dichroism spectroscopic analysis; how it was run: as §3
[8] = Effect on synthetic c-MYC G-quadruplex DNA topology at 4 mol equiv by circular dichroism spectroscopic analysis; how it was run: as §3
[9] = Effect on synthetic telomere 23 parallel G-quadruplex DNA topology at 4 mol equiv by circular dichroism spectroscopic analysis; how it was run: as §3
[10] = Effect on synthetic telomere 26 G-quadruplex DNA topology at 4 mol equiv by circular dichroism spectroscopic analysis; how it was run: as §3
[11] = Effect on synthetic self-complementary DNA 12-mer duplex topology at 4 mol equiv in presence of K+ ions by circular dichroism spectroscopic analysis; how it was run: as §3
[12] = Binding affinity to synthetic c-KIT1 G-quadruplex DNA assessed as change in melting temperature at 4 mol equiv in presence of 100 mM KCl buffer by circular dichroism spectroscopic analysis; how it was run: as §1
[13] = Binding affinity to synthetic c-KIT2 G-quadruplex DNA assessed as change in melting temperature at 4 mol equiv in presence of 20 mM KCl buffer by circular dichroism spectroscopic analysis
How it was run: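 CD melting as for other targets (20-100 °C, 1 °C/min, 10 µM folded G4, ligand 4 equiv), but in 5 mM potassium phosphate with 20 mM KCl; c-kit2 read at 264 nm as parallel G4. ΔTm from fitted Tm, duplicate average.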

[14] = Binding affinity to synthetic telomere 23 G-quadruplex DNA assessed as change in melting temperature at 4 mol equiv in presence of 100 mM KCl buffer by circular dichroism spectroscopic analysis; how it was run: as §1
[15] = Binding affinity to synthetic telomere 26 G-quadruplex DNA assessed as change in melting temperature at 4 mol equiv in presence of 100 mM KCl buffer by circular dichroism spectroscopic analysis; how it was run: as §1
[16] = Binding affinity to synthetic self-complementary DNA 12-mer duplex assessed as change in melting temperature at 4 mol equiv in presence of 100 mM KCl buffer by circular dichroism spectroscopic analysis; how it was run: as §1
Homo sapiens [17] = species on record: Homo sapiens; experiment: Binding affinity to human 5'-FAM/3'-TAMRA labeled telomere 21 G-quadruplex DNA assessed as increase in melting temperature by FRET assay
How it was run: (§4)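 FRET melting screen in 60 mM potassium cacodylate pH 7.4, labelled probe 400 nM annealed at 85 °C for 10 min; ligands at various concentrations up to 20 µM, diluted from 10 mM DMSO stock via 10 mM HCl. Excitation 450-495 nm, emission 515-545 nm, 30-100 °C in 0.5 °C steps with 30 s hold; ΔTm by curve fitting, triplicate.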

[18] = Binding affinity to 5'-FAM/3'-TAMRA labeled c-KIT2 G-quadruplex DNA (unknown origin) assessed as change in melting temperature at 4:1 ligand:DNA ratio in presence of 20 mM KCl buffer by FRET assay
How it was run: (§5)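 FRET melting of FAM/TAMRA-labelled G4 oligos (400 nM, annealed 85 °C 10 min) with ligand at 4 equiv, same buffers as CD (20 mM KCl for c-kit2 and c-myc; 100 mM KCl for telomeric parallel form, annealed at high concentration). Excitation 450-495 nm, emission 515-545 nm, read every 0.5 °C over 30-100 °C; ΔTm by curve fit; duplicate runs averaged.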

[19] = Binding affinity to 5'-FAM/3'-TAMRA labeled c-MYC G-quadruplex DNA (unknown origin) assessed as change in melting temperature at 4:1 ligand:DNA ratio in presence of 20 mM KCl buffer by FRET assay; how it was run: as §5
[20] = Binding affinity to human 5'-FAM/3'-TAMRA labeled telomere 21 parallel G-quadruplex DNA (unknown origin) assessed as change in melting temperature at 4:1 ligand:DNA ratio in presence of 100 mM KCl buffer by FRET assay; how it was run: as §5
[21] = Induction of parallel G-quadruplex formation in synthetic unfolded c-KIT1 DNA assessed as increase in molar ellipticity after 10 mins by in absence of metal cation circular dichroism titration method
How it was run: (§6)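 CD titration without metal ions: unfolded oligonucleotide 12-15 µM in 50 mM Tris; ligand added in 0.5 equiv steps, spectrum recorded 10 min after each addition at 20 °C, 230-360 nm, 3 scans averaged.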

[22] = Induction of parallel G-quadruplex formation in synthetic unfolded c-KIT2 DNA assessed as increase in molar ellipticity after 10 mins in absence of metal cation by circular dichroism titration method; how it was run: as §6
[23] = Induction of G-quadruplex formation in synthetic unfolded telomere 23 DNA assessed as increase in molar ellipticity after 10 mins in absence of metal cation by circular dichroism titration method; how it was run: as §6
Homo sapiens [24] = species on record: Homo sapiens; experiment: Binding affinity to human 5'-FAM/3'-TAMRA labeled duplex DNA T-loop assessed as increase in melting temperature by FRET assay; how it was run: as §4
U2OS [25] = experiment: Cytotoxicity against human U2OS cells assessed as cell killing after 1 hr by MTT assay; assay type: functional, cell-based
How it was run: (§7)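 U2OS and HCT116 in DMEM with 10% FBS, 1% L-glutamine, seeded at 40000 cells/ml; 24 h later exposed for 1 h or 24 h, then drug-free medium 1-2 days. MTT 1 h at 37 °C, DMSO solubilisation, absorbance 595 nm. IC50 by linear regression; two independent experiments in triplicate, mean ± SE.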

[26] = Cytotoxicity against human HCT116 cells assessed as cell killing after 1 hr by MTT assay; assay type: functional, cell-based; details: HCT-116, 1 h; how it was run: as §7
U2OS [27] = experiment: Cytotoxicity against human U2OS cells assessed as cell killing after 24 hrs by MTT assay; assay type: functional, cell-based; how it was run: as §7
[28] = Cytotoxicity against human HCT116 cells assessed as cell killing after 24 hrs by MTT assay; assay type: functional, cell-based; details: HCT-116, 24 h; how it was run: as §7
U2OS [29] = experiment: Cytotoxicity against human U2OS cells assessed as cell death after 24 hrs by FACS analysis; assay type: cell-based
U2OS [30] = experiment: Cytotoxicity against human U2OS cells assessed as cell death after 24 hrs by microscopic analysis; assay type: cell-based
[31] = Binding affinity to synthetic c-MYC G-quadruplex DNA assessed as increase in thermal stability in presence of 20 mM KCl buffer by circular dichroism spectroscopic analysis; how it was run: as §2

ΔTm [1] [°C]	ΔTm [3] [°C]	Activity [5]	Activity [6]	Activity [7]	Activity [8]	Activity [9]	Activity [10]	Activity [11]	ΔTm [12] [°C]	ΔTm [13] [°C]	ΔTm [14] [°C]	ΔTm [15] [°C]	ΔTm [16] [°C]	Activity (Homo sapiens [17])	Activity (Homo sapiens [24])	SMILES	other results
> 20	> 20	inactive	inactive	inactive	inactive	inactive	inactive	inactive	> 15	> 20	6	5.8	–	Active	Active	Cn1c(Cl)c(/C=N/NC(=N)N)c2ccc(/C=N/NC(=N)N)cc21	–
> 20	> 20	inactive	inactive	inactive	inactive	inactive	inactive	inactive	> 15	> 15	3	1.3	–	Active	Active	Cn1c(Cl)c(/C=N/NC(=N)N)c2cc3c(/C=N/NC(=N)N)c(Cl)n(C)c3cc21	–
> 20	> 20	inactive	inactive	inactive	inactive	inactive	inactive	inactive	> 15	> 15	5.6	5.1	–	Active	Active	N=C(N)N/N=C/c1ccc2c(/C=N/NC(=N)N)c(Cl)n(-c3ccccc3)c2c1	–

The remaining lines, values behind:

SMILES	ΔTm [1] [°C]	ΔTm [3] [°C]	Activity [5]	Activity [6]	Activity [7]	Activity [8]	Activity [9]	Activity [10]	Activity [11]	ΔTm [12] [°C]	ΔTm [13] [°C]	ΔTm [14] [°C]	ΔTm [15] [°C]	ΔTm [16] [°C]	Activity (Homo sapiens [17])	Activity (Homo sapiens [24])	other results
N=C(N)N/N=C/c1c(-c2ccsc2)nc2n1ccc1nc(-c3ccsc3)c(/C=N/NC(=N)N)n12	> 20	> 20	inactive	inactive	inactive	inactive	inactive	inactive	inactive	> 15	> 20	-4.9	-6.5	3.5	Active	–	Activity [2]: inactive; Activity [4]: Dose-dependent effect; ΔTm [18]: > 20 °C; ΔTm [19]: > 20 °C; ΔTm [20]: > 20 °C; Activity [21]: Dose-dependent effect; Activity [22]: Active; Activity [23]: inactive
Cl.Cl.N=C(N)N/N=C/c1c(-c2ccccc2)nc2n1ccc1nc(-c3ccccc3)c(/C=N/NC(=N)N)n12	–	–	–	–	–	–	–	–	–	–	–	–	–	–	–	–	IC50 (U2OS [25]): 101 µM; IC50 [26]: 35.1 µM; IC50 (U2OS [27]): 16 µM; IC50 [28]: 5.12 µM; Activity (U2OS [29]): Non-toxic; Activity (U2OS [30]): Non-toxic
C(=N\Nc1ccccn1)/c1c(-c2ccccc2)nc2n1ccc1nc(-c3ccccc3)c(/C=N/Nc3ccccn3)n12	1.3	-0.2	inactive	inactive	inactive	inactive	inactive	inactive	inactive	0.4	0	-1	-1.6	0.9	inactive	–	–
CN1C(=C2\C(=N\NC(=N)N)c3ccccc3N2C)/C(=N/NC(=N)N)c2ccccc21	7.7	11	inactive	inactive	inactive	inactive	inactive	inactive	inactive	0.9	8.2	-0.5	0.2	-0.8	inactive	–	–
C(=N\NC1=NCCN1)/c1c(-c2ccccc2)nc2n1ccc1nc(-c3ccccc3)c(/C=N/NC3=NCCN3)n12	10.8	> 15	inactive	inactive	inactive	inactive	inactive	inactive	inactive	1.6	> 20	-14	-8.9	1.3	Active	–	Activity [2]: inactive; Activity [4]: Dose-dependent effect; Activity [31]: Dose-dependent effect; ΔTm [18]: > 20 °C; ΔTm [19]: > 15 °C; ΔTm [20]: > 15 °C; Activity [21]: Dose-dependent effect; Activity [22]: Active; Activity [23]: inactive
CN1C(=C2\C(=N\Nc3ccccn3)c3ccccc3N2C)/C(=N/Nc2ccccn2)c2ccccc21	4	1.6	inactive	inactive	inactive	inactive	inactive	inactive	inactive	1.5	2	-2.5	-2	-0.7	inactive	–	–
